The test system of test [1] is MT-2 cells (Homo sapiens). Description: In vitro for the cytotoxicity in MT-2 cells.
The test system of test [2] is Human immunodeficiency virus 1. Put plainly: Selectivity index was determined by CC50/IC50 for Cytopathic effect. It counts as functional. In outline: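 Ratio of CC50 (XTT viability in uninfected MT-2 cells) to IC50 from HIV-1 IIIB CPE protection in MT-2 cells (XTT read-out, day 6).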
Background: Damage to the host cells serves as the signal in cytopathic effect assays.

A short description of test [3]: Inhibitory activity against NC-1 binding to N-36/C-34 peptide complex. It counts as functional. In outline: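 Sandwich ELISA: N-36 (2 μM) preincubated with graded compound 30 min at 37 °C, then C-34 (2 μM) added for 30 min at 37 °C. Mixture captured on wells coated with rabbit anti-N36(L6)C34 IgG (10 μg/mL), detected with mAb NC-1, biotin anti-mouse IgG, streptavidin-HRP and TMB; A450 read; IC50 via Calcusyn.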

The nature of test [4]: Inhibitory activity against HIV-I mediated H9 cells fusion. It counts as functional, cell-based, Human immunodeficiency virus 1. In outline:
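Dye transfer fusion assay: BCECF-AM-labeled H9/HIV-1 IIIB cells co-cultured with MT-2 cells (1:10) for 2 h at 37 °C with or without compound. Fused and unfused labeled cells counted by fluorescence microscopy; percent inhibition and IC50 derived.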

Test [5] can be described thus: Inhibitory activity against HIV-I mediated cytopathic effect in MT-2 cells. It counts as functional, cell-based. As to conditions: Human immunodeficiency virus 1, MT2. Put shortly:
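1×10^4 MT-2 cells infected with diluted HIV-1 IIIB in RPMI 1640 with 10% FBS, graded compound concentrations; medium changed during culture. On day 6 post-infection, XTT (1 mg/mL) added, formazan read at 450 nm after 4 h; percent CPE inhibition and IC50 calculated.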

Structures are written as SMILES. In brackets after ≈: the same amount, converted by molar mass.

Turning to `CC[C@H]1CN2CC[C@H]1C[C@@H]2[C@@H](OC(=O)c1ccccc1Cl)c1ccnc2ccc(OC)cc12`, the CC50 (in general, the concentration at which the toxic effect on the cells reaches its halfway point) in test [1] worked out at 41.3 µg/mL (≈ 88.9 µM). In addition, the Selectivity index in test [2] was < 1. Also, the IC50 (as a rule, the midpoint of a concentration-inhibition curve) is > 100 µg/mL in test [3], 59.78 µg/mL (≈ 129 µM) in test [4] and > 100 µg/mL in test [5].

Molecule `O=C(Nc1ccc(Cl)c(Cl)c1)O/N=C(/c1ccccc1)c1ccc(-c2ccccc2)cc1` registered a CC50 in test [1] of 74.7 µg/mL (≈ 162 µM). Besides, the Selectivity index in test [2] is < 1. The IC50 in test [3], in test [4] and in test [5] was > 100 µg/mL throughout.

With `C=C[C@H]1CN2CC[C@H]1C[C@@H]2[C@@H](OC(=O)c1ccc(OC)cc1)c1ccnc2ccccc12`, the CC50 in test [1] was determined as 74.1 µg/mL (≈ 173 µM). Further, in test [2], the Selectivity index is < 1. For the same molecule, the IC50 in test [3], in test [4] and in test [5] was > 100 µg/mL throughout.

In test [1], `Cc1ccc(N(C(=O)Nc2ccccc2)C(C)c2nc(O)c3ccccc3n2)c(C)c1` (stereo not given) registered a CC50 of 40.8 µg/mL (≈ 98.8 µM). The Selectivity index in test [2] is < 1. The IC50 in test [3], in test [4] and in test [5] was > 100 µg/mL each time.

`Cc1ccc(N(C(=O)Nc2ccc(Cl)c(Cl)c2)C(C)c2nc(O)c3ccccc3n2)c(C)c1` (stereo not given) returned a CC50 in test [1] of 39.2 µg/mL (≈ 81.5 µM). Also, in test [2], the Selectivity index was < 1. In addition, the IC50 in test [3], in test [4] and in test [5] was > 100 µg/mL each time.

In turn, `O=P(CCP(c1ccccc1)c1ccccc1)(c1ccccc1)c1ccccc1` gave a CC50 in test [1] of 28.9 µg/mL (≈ 69.7 µM). In test [2], the Selectivity index is < 1. Further, the values for the IC50 in test [3], in test [4] and in test [5] were > 100 µg/mL, 52.27 µg/mL (≈ 126 µM) and > 100 µg/mL, respectively.

Regarding `O=C(Nc1cc([N+](=O)[O-])ccc1-c1ccc([N+](=O)[O-])cc1)c1ccc([N+](=O)[O-])cc1Cl`, it took 47.2 µg/mL (≈ 107 µM) to reach half-maximal cytotoxicity in test [1] (CC50). Also, the Selectivity index in test [2] is < 1. The IC50 in test [3], in test [4] and in test [5] was > 100 µg/mL in each case.

As to `C/C(=N/OC(=O)NS(=O)(=O)c1ccc(C)cc1)c1cc2ccccc2oc1=O`, it took 286 µg/mL (≈ 714 µM) to reach half-maximal cytotoxicity in test [1] (CC50). Further, the Selectivity index in test [2] is < 1. Moreover, the IC50 in test [3], in test [4] and in test [5] was > 100 µg/mL in each case.

As for `Cc1ccc(C(=O)Nc2cccc(C(=O)N/N=C/c3ccc(Br)cc3)c2)cc1`, the CC50 in test [1] is 24.9 µg/mL (≈ 57.1 µM). Also, the Selectivity index in test [2] was < 1. The IC50 in test [3], in test [4] and in test [5] was > 100 µg/mL in each case.

As to `CC(Nc1ccccc1Cl)c1nc2ccccc2c(=O)n1Cc1ccccc1` (stereo not given), it took 86.8 µg/mL (≈ 223 µM) to reach half-maximal cytotoxicity in test [1] (CC50). Also, the Selectivity index in test [2] was < 1. Also, the IC50 in test [3], in test [4] and in test [5] was > 100 µg/mL in each case.

In turn, `COc1ccc2c(c1)CCCC2=NOC(=O)Nc1ccccc1-c1ccccc1` yielded a CC50 in test [1] of 46.8 µg/mL (≈ 121 µM). For the same molecule, the Selectivity index in test [2] was < 1. Besides, the IC50 in test [3], in test [4] and in test [5] was > 100 µg/mL in each case.

For `COc1ccc(S(=O)(=O)O)cc1/N=N/c1c(S(=O)(=O)O)cc2cc(Nc3nc(Nc4ccccc4)nc(Nc4cc(C)c(/N=N/c5cc(S(=O)(=O)O)cc6cc(S(=O)(=O)O)cc(O)c56)cc4OC)n3)ccc2c1O`, in test [1], it took 292 µg/mL (≈ 268 µM) to reach half-maximal cytotoxicity (CC50). The Selectivity index in test [2] was 35.2. Further, the IC50 in test [3] was 0.73 µg/mL (≈ 0.67 µM); in test [4], 4.95 µg/mL (≈ 4.55 µM); in test [5], 8.29 µg/mL (≈ 7.61 µM).

Take `COC(=O)c1cc(C(=O)OC)cc(N(C(=O)Nc2ccc(Cl)c(Cl)c2)C(C)c2nc3ccccc3c(=O)n2Cc2ccccc2)c1` (stereo not given): in test [1], half-maximal cytotoxicity (CC50) was put at 20.9 µg/mL (≈ 31.8 µM). The Selectivity index in test [2] was < 1. Moreover, the IC50 in test [3], in test [4] and in test [5] was > 100 µg/mL throughout.

In test [1], `Cc1ccc(N(C(=O)Nc2cccc(Cl)c2)C(C)c2nc(O)c3ccccc3n2)c(C)c1` (stereo not given) showed a CC50 of 54 µg/mL (≈ 121 µM). In test [2], the Selectivity index is < 1. In addition, the IC50 in test [3], in test [4] and in test [5] was > 100 µg/mL throughout.

Molecule `Cc1ccc(/N=N/c2c(S(=O)(=O)O)cc3cc(S(=O)(=O)O)cc(Nc4nc(Cl)nc(N(C)c5ccccc5)n4)c3c2O)c(S(=O)(=O)O)c1` registered a CC50 in test [1] of 290 µg/mL (≈ 394 µM). In test [2], this molecule returned a Selectivity index of 9.43. Also, the IC50 in test [3] stood at 3.18 µg/mL (≈ 4.32 µM); in test [4] it was 21.85 µg/mL (≈ 29.7 µM); in test [5] it was 30.8 µg/mL (≈ 41.8 µM).

Consider `CC(c1nc2ccc(Cl)cc2c(=O)n1Cc1ccccc1)N(C(=O)c1ccc([N+](=O)[O-])cc1)c1ccc(F)cc1` (stereo not given), for which the CC50 in test [1] is 30.2 µg/mL (≈ 54.2 µM). Also, the Selectivity index in test [2] was < 1. Moreover, the IC50 in test [3], in test [4] and in test [5] was > 100 µg/mL each time.
